Assay results: PMC6282584 (Chemmedchem, 2018)

Tests used:
PR [1] = molecular target: T1, PR (Rattus norvegicus, UniProt Q63449); experiment: Termination of early pregnancy in rats; assay type: in vivo; conditions: p.o., n=6
T1 sequence (Q63449 1-923): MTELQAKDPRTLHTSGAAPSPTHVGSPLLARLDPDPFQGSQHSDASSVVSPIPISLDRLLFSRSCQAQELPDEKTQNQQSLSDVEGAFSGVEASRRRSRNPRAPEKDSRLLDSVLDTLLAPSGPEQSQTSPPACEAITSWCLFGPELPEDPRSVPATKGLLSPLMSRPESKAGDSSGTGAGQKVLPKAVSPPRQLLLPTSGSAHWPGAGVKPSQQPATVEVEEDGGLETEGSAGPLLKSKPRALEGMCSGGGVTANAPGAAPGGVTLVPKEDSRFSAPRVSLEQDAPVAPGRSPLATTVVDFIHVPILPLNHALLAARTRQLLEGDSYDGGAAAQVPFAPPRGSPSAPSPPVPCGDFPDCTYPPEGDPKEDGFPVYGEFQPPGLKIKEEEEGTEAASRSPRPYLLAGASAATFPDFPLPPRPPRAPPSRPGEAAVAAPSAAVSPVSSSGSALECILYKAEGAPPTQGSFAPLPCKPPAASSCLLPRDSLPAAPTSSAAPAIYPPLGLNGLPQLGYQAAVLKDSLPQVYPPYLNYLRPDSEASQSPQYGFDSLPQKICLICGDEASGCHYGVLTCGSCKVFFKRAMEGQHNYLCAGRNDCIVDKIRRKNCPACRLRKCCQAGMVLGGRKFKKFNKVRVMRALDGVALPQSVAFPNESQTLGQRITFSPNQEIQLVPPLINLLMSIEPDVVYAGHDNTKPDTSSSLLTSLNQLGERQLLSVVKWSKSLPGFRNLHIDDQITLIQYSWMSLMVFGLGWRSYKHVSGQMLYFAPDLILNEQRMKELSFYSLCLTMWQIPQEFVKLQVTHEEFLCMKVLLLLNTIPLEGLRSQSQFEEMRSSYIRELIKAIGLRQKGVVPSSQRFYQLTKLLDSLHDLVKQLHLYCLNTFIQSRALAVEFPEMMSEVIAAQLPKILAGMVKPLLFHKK
Method in brief: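 Wistar rats (100–230 g) were randomized on Days 5–7 post-coitum (n=6 per group). They received test compound at several doses s.c. or p.o., or vehicle (benzyl benzoate/castor oil 1+4 v/v, or 85 mg polyoxyethylene-(50)-stearate in 100 mL 0.9 % NaCl). Autopsy was on Day 9. Full efficacy meant all animals lacked implantation sites or had only regressed or hemorrhagic sites.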

PR [2] = molecular target: T2, PR (Oryctolagus cuniculus, UniProt P06186); experiment: Endometrial transformation in rabbits; assay type: in vivo, rabbit; conditions: p.o., with progesterone, McPhail index 1 or 1.5
T2 sequence (P06186 1-930): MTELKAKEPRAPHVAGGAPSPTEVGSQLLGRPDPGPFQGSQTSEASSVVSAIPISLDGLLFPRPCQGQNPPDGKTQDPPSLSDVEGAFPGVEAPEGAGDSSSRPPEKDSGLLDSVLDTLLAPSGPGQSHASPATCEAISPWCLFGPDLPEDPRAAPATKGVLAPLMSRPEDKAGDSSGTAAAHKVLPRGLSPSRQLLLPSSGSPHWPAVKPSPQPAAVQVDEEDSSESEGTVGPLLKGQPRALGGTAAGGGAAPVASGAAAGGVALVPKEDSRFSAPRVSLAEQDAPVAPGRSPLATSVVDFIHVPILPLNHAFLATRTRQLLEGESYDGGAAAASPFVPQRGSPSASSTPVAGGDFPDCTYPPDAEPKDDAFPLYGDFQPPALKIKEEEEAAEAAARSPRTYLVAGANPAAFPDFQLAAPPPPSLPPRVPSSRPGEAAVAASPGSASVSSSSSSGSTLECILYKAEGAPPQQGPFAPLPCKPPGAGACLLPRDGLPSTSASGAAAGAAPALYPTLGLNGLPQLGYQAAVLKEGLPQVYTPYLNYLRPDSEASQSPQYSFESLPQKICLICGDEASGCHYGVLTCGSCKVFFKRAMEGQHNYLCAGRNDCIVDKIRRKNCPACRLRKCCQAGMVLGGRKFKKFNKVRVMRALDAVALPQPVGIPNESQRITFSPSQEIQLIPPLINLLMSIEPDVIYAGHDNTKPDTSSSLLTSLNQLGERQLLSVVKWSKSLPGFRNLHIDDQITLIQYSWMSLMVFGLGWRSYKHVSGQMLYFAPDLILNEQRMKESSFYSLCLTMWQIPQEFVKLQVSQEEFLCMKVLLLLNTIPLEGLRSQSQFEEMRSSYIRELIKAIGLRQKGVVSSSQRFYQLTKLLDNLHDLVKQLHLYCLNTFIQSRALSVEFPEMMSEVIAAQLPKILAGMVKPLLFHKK
Method in brief: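 Juvenile New Zealand white rabbits (35–42 days old, 900–1300 g) were primed with 17β-estradiol, […] s.c., on Days 1–4. For the antagonist test, animals were randomized (n=4) on Days 7–10 to 0.2 mg kg−1 day−1 progesterone s.c. plus test compound p.o. Autopsy was on Day 11. Glandular differentiation was scored by light microscopy as McPhail index 1–4. Full efficacy meant every animal in the group scored 1 or 1.5.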

[3] = Determination of lonaprisan and its metabolites in human serum; assay type: in vivo; conditions: single oral 200 mg lonaprisan
Method in brief: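 Serum was sampled from volunteers after a single oral dose of the parent steroid. Concentration–time profiles of the parent and three metabolites were measured by LC–MS/MS with external calibration against authentic reference compounds. PK parameters were then calculated. Each metabolite AUC(0–∞) was expressed as % of parent AUC and as a share of the summed AUC of drug-related compounds.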

CC(=O)c1ccc([C@H]2C[C@@]3(C)[C@@H](CC[C@@]3(O)C(F)(F)C(F)(F)F)[C@@H]3CCC4=CC(=O)CCC4=C32)cc1 [lonaprisan]
Dose of full efficacy, termination of early pregnancy in rats (PR [1]): 0.5 mg/kg
Dose of full efficacy, endometrial transformation in rabbits (PR [2]): 1.0 mg/kg
Relative contribution to sum of AUC of drug-related compounds [3]: 6%
